Shown is part of a subset that was picked to be rich in hits.
Fibroblast inh: blocks proliferation of human lung fibroblasts. 85,000 tested, 1.1% active. viability, % at 10 µM. LL 47 human lung fibroblast viability, ATP luminescence; active compounds read low. AID 719;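 active = viability at or below 50% in the single dose screen; inactive = viability above 50%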;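 note: compound exposure lasted 72 h before the ATP readout; 100% = median luminescence of untreated cell-only wells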
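Test system: LL 47 human lung fibroblasts / Incubation: 72 h compound exposure at 37 °C after overnight plating / Technique: luminescent ATP detection, CellTiter-Glo / Compound dosing: 0.1% DMSO in all compound wells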
HUVEC inhibit: blocks proliferation of human endothelial cells; 86,000 tested, 1.1% active; HUVEC proliferation, CellTiter-Glo luminescence, 72 h; active compounds read low; viability, % at 10 µM (by protocol);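 active = viability at or below 30%; inactive = viability above 30%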;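 note: 100% = median luminescence of DMSO-only cell control wells on each plate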
HCT116 PTEN-null: growth suppressors of cells with PTEN tumor suppressor deletion | HCT116 PTEN-null viability, CellTiter-Glo, 60 h; active compounds read low | viability, % at 10 µM | 140,000 tested, 1.2% active;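 active = viability at or below a set limit, 4 SD under the median of all tested compounds, cut at about 3.7% in these data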;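 note: PTEN knockout HCT116 line with beta catenin targeted HCT116 as companion control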
H69AR growth 86K: growth inhibitors of human H69AR lung tumor cells. H69AR lung tumor viability, ATP luminescence, 72 h; active compounds read low. viability, % at 10 µM. 85,000 tested, 6% active. AID 598;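 active = viability at or below 40%; inactive = viability above 40%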;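 note: multidrug resistant small cell line overexpressing MRP-1 efflux transporter; 100% = mean luminescence of untreated control wells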
HCT116 bCat-KO: beta-catenin-lacking colon tumor cell growth suppression; HCT116 beta-catenin knockout viability, CellTiter-Glo, 60 h; active compounds read low; viability, % at 10 µM; 140,000 tested, 1.5% active;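 active = viability at or under a set limit, the compound median less 4 SD, cut at about 6% in these data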;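 note: 0% = Hyamine 1622 control at 20 µM and 100% = untreated cell control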
* marks the source's active call; other numbers are inactive results; / = no result shown.

SMILES	Fibroblast inh	HUVEC inhibit	HCT116 PTEN-null	H69AR growth 86K	HCT116 bCat-KO
O=C(CSc1nc2ccccc2[nH]1)Nc1cc(C(F)(F)F)ccc1N1CCOCC1	97	96	69	31*	70
Cc1ccc(NC(=O)C(=O)NCCOc2ccc(Cl)cc2)c(C)c1	/	/	96	/	91
O=C(CCc1ccccc1)NNC(=S)NC(=O)c1ccc(Cl)cc1	/	/	17	/	15
Cc1nn(-c2ccccc2)c(Cl)c1C(=O)N1CCN(c2ncnc3c2cnn3-c2ccccc2)CC1	55	2.7*	7	34*	6.0*
COc1ccc(/C=N/NC(=O)COc2ccccc2-c2ccccc2)cc1	/	/	17	/	15
Cc1cccc(N2CCN(C(=O)c3cn(C)c(=O)c4c3c3ccccc3n4C)CC2)c1C	85	36	23	31*	34
Cc1cccc(C(=O)CC(=O)c2cc(Cl)ccc2O)c1	31*	3.3*	10	18*	10
O=C(NCCc1ccccc1)c1c(O)c2cccc3c2n(c1=O)CC3	99	103	94	67	88
CC1CC(C)CN(C(=O)c2ccc3c(=O)n(Cc4ccc5c(c4)OCO5)c(=S)[nH]c3c2)C1 (configuration not stated)	92	73	77	83	79
COC(=O)c1c(NC(=O)c2ccco2)sc(C(=O)Nc2ccc(F)cc2)c1C	100	34	54	3.6*	66
Cc1cc(F)ccc1NCC(=O)Nc1ccccc1Br	/	/	88	/	87
Cc1nn(Cc2ccc(F)cc2)c(C)c1NC(=O)c1cc(-c2ccc3c(c2)OCO3)on1	98	68	99	86	82
COc1cccc(CN(c2ccc3c(c2)CCC3)S(=O)(=O)c2ccc(-n3cnnn3)c(OC)c2)c1	/	/	90	/	93
N=c1n(CC(=O)c2ccc([N+](=O)[O-])cc2)c2ccccc2n1Cc1ccccc1	/	/	1.8*	/	1.7*
O=C(Nc1ccc(N2CCN(C(=O)c3ccccc3)CC2)c(Cl)c1)c1ccc(Br)o1	/	/	15	/	10
CC1(C)Cc2c(C#N)c(N3CCN(C(=O)c4ccco4)CC3)nc(-c3ccco3)c2CS1	/	/	74	/	85
Cc1cc(C)c2c(n1)sc1c(-c3ccccc3)c(C#N)c(N)nc12	/	/	55	/	67
CCn1cc(C(=O)O)c(=O)c2cc(F)c(N/N=C/c3ccccc3[N+](=O)[O-])cc21	/	/	5	/	4.1*
CCc1ccc(/C=C/C(=O)c2cc(Br)ccc(=O)c2O)cc1	/	/	7	/	5.1*
COc1ccc(CC(=O)NCc2cccs2)cc1	93	71	72	30*	67
O=Cc1cccn1Cc1ccccc1[N+](=O)[O-]	/	/	93	/	99
Cc1ccc(-c2nc3ccccc3s2)cc1NC(=S)NC(=O)c1cccc2ccccc12	/	/	1.7*	/	1.3*
O=[N+]([O-])c1cc(C(F)(F)F)ccc1Sc1nccn1Cc1ccccc1	/	/	85	/	89
CCOC(=O)C1=C(C)N(C)C(=O)NC1c1c(C)nn(-c2ccc(C)cc2)c1Cl (configuration not stated)	90	88	/	31*	78
CN(C)c1oc(-c2ccccc2Cl)nc1P(=O)(c1ccccc1)c1ccccc1	/	/	60	/	79
SMILES	Fibroblast inh	HUVEC inhibit	HCT116 PTEN-null	H69AR growth 86K	HCT116 bCat-KO
Nc1ccc(Sc2nnnn2-c2ccccc2)c(Cl)c1	100	100	103	99	95
Cc1ccc(C(C#N)c2ccc(C(=O)c3ccc(F)cc3)cc2)cc1 (configuration not stated)	104	17*	46	96	25
COC(=O)C1=C(O)C(C(=O)OC)C(c2ccc(C)cc2)C(C#N)(C#N)C1c1ccc(C)cc1 (configuration not stated)	83	80	18	4.0*	21
CN(C)c1ccc(C(=O)n2nnc3ccccc32)cc1	100	80	104	84	95
CCc1ccc(-c2nc(CN3CCCC(C(=O)NCCc4ccc(OC)c(OC)c4)C3)c(C)o2)cc1 (configuration not stated)	78	60	3.0*	37*	1.9*
O=C(Nc1cccnc1)c1ccc(COc2ccccc2Cl)o1	80	45	26	60	34
COC(=O)CS(=O)(=O)c1nnc([C@H](Cc2ccccc2)NC(=O)OC(C)(C)C)o1	0.9*	80	91	0.3*	98
CCOC(=O)CSc1nc2cc(C)ccc2cc1C#N	83	78	47	34*	62
c1ccc(-c2nc(NCCCN3CCOCC3)c3ccccc3n2)cc1	99	83	64	26*	67
COc1ccc(N(CC(O)Cn2c3ccccc3c3ccccc32)S(=O)(=O)c2ccccc2)cc1 (configuration not stated)	/	/	17	/	21
